Data published in BindingDB's records for doi:10.1021/jm501455s (Istituto Italiano Di Tecnologia, 2014).

target: T1, N-acylethanolamine-hydrolyzing acid amidase (Rattus norvegicus, UniProt Q5KTC7); assay: Inhibition of NAAA in Sprague-Dawley rat lung assessed as inhibition of hydrolysis of 10-cis-heptadecenoylethanolamide by UPLC/MS method
T1 sequence (Q5KTC7 whole entry): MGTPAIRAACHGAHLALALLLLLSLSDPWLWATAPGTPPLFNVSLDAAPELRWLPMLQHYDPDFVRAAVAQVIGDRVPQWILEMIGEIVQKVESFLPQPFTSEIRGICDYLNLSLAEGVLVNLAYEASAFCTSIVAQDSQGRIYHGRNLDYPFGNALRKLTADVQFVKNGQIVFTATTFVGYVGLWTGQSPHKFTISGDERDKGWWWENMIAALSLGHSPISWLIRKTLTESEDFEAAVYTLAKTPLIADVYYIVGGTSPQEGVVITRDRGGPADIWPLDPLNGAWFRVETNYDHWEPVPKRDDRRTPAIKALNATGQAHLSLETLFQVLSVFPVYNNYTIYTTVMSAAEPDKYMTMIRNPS
Outline: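 Native NAAA enzyme prepared from rat lungs, not a recombinant construct. The substrate, 10-cis-heptadecenoylethanolamide, is an unnatural fatty acid ethanolamide. Inhibition of its hydrolysis was measured, and the median inhibitory concentration (IC50) was reported.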

| IC50 [nM] | SMILES |
| --- | --- |
| 24 | Cc1ccc(-c2ccc(COC(=O)N[C@H]3C(=O)O[C@H]3C)cc2)cc1 |
| 15 | C[C@@H]1OC(=O)[C@@H]1NC(=O)OCC#Cc1ccccc1 |
| 28 | C[C@@H]1OC(=O)[C@@H]1NC(=O)OCc1ccc(-c2ccc(C(F)(F)F)cc2)cc1 [US9353075, 44] |
